A selection: hits, their analogues and other compounds. The true share with any hit is near 3.9%.
SF1 activator: SF-1 (human) activation; Q13285; CHO-K1 Gal4-SF-1 LBD luciferase reporter; % increase over DMSO SF-1-specific signal; activation, % at 10 µM; hit rate 1.9% among 65,000;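 active = activation above the mean activation of all tested compounds plus 3 SD, cut at about 50% in these data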
Target sequence (Q13285 whole entry, looked up, the tested form may be a part): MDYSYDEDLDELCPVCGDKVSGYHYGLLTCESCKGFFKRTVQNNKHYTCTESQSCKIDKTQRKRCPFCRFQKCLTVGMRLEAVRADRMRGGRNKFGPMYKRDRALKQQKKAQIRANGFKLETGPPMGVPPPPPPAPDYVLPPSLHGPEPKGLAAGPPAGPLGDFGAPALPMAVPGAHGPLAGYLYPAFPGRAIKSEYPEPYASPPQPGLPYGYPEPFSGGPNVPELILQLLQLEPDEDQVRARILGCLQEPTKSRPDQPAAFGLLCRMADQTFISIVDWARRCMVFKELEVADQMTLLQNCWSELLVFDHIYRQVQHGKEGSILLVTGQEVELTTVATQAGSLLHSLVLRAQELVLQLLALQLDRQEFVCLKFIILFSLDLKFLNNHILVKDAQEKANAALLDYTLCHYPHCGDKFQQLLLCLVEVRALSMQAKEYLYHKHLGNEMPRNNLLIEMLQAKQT
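Test system: CHO-K1 cells co-transfected with Gal4 DBD–human SF-1 LBD, 5xGal4 luciferase reporter. Quantity: 4,000 cells per well. Compound: 10 µM only. Incubation: compound added 1 h post-seeding, 20 h exposure at 37 °C, 5% CO2. Detection: SteadyLite luciferase luminescence. Replication: one test per compound.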
HEK293 NFkB inh: inhibitors of the PMA/ionomycin-induced NF-kB reporter in HEK293 cells; HEK-293 NF-kB luciferase reporter, luminescence; inhibition, % at 3 µM; hit rate 0.21% among 62,000; AID 465;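 active = inhibition above the mean of all tested compounds plus 3 SD, cut at about 40% in these data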
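Reagent: PMA plus ionomycin mix as NF-kB-activating stimulus. Assay system: NF-kB luciferase reporter HEK-293 cells. Technique: luminescence from luciferase substrate reagent. Incubation: 1 h compound pre-incubation, 16 h PMA/ionomycin at 37 °C. Benchmarks: DMSO only as uninhibited control, 10 µM reference inhibitor as full inhibition. Repeats: tested once.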
RORa activator: activates the human nuclear receptor RORA | P35398 | CHO-K1 Gal4-RORA LBD luciferase reporter, luminescence; percent increase over mock-subtracted basal signal | activation, % at 10 µM | hit rate 1.5% among 65,000 | AID 560;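 active = activation above the mean of all tested compounds plus 3 SD, cut at about 49% in these data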
Jurkat tox 60K: cytotoxic compounds reducing Jurkat cell viability; Jurkat E6.1 viability, ATP luminescence, 48 h; inhibition, % at 4 µM; hit rate 1.2% among 56,000;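 active = inhibition above the mean inhibition of all tested compounds plus 3 SD, cut at about 28% in these data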
Of the large screens only hits and unclear results are named; the others gave an inactive call.

CCc1nc2oc3ccccc3c(=O)c2c(=O)n1-c1ccccc1	SF1 activator 70.7
Cc1ccc(C(C)NC(=O)c2ccco2)cc1C (stereo unspecified)	none
CCCNC(=O)Cn1cnc2sc(C(=O)NCCN(CC)CC)c(C)c2c1=O	none
CC(C)c1cc(C(=O)Nc2sc3c(c2C#N)CCC3)no1	RORa activator 76, Jurkat tox 60K 69
CCOC(=O)C1CCN(C(=O)c2cc3c(-c4ccc(OC)c(OC)c4)nn(C)c3s2)CC1	none
CCOC(=O)Cc1nnc(NC(=O)c2ccccc2OC)s1	none
COC(=O)c1c(-c2ccncc2)csc1NC(=O)c1ccoc1C	SF1 activator 64
COc1ccc(CC(=O)N2CCNC2=O)cc1	none
O=C(CCn1nnc(-c2cccs2)n1)NCc1ccccc1Cl	none
CCOC(=O)CSc1nc2cc(C)ccc2cc1C#N	SF1 activator 85, RORa activator 71
COc1ccc(OC)c(NC(=O)C(CC(=O)O)NCc2ccco2)c1 (stereo unspecified)	none
Cc1cccc(-n2ncc3c(N4CCN(c5nc(C)cc(C)n5)CC4)ncnc32)c1	none
CS(=O)(=O)Nc1ccccc1C(=O)c1ccccc1	none
COC(=O)CCCC(=O)Nc1ccc(Cl)c(Cl)c1	none
CCOC(=O)c1ccc2nc(NC(=O)c3ccco3)sc2c1	none
O=C(c1cc(-c2ccc3c(c2)OCO3)on1)N1CCN(c2ccccc2)CC1	RORa activator 69.7
COc1ccc(-c2coc3cc(O)ccc3c2=O)cc1OC	RORa activator 78
O=C(CCn1c(=O)sc2ccccc21)Nc1nccs1	RORa activator 53 (no result: Jurkat tox 60K)
CCc1ccc(NC(=O)c2noc3c2CCCCC3)cc1	SF1 activator 67.2, RORa activator 67.2
c1ccc2c(c1)oc1c(Nc3ccc4c(c3)OCO4)ncnc12	SF1 activator 92, RORa activator 83
CC12C(=O)N(c3nccs3)C(=O)C1C1C=CC2C1 (stereo unspecified)	none
Cn1c(-c2ccc3c(c2)OCO3)cnc1NCc1ccccc1	SF1 activator 68
O=C(NCCc1ccccc1)c1ccncc1	none
Cc1cc(NC(=O)COC(=O)COc2ccc3c(c2)CCC3)no1	none
CCOC(=O)c1ccc2nc(NC(=O)c3cccs3)sc2c1	none (no result: Jurkat tox 60K)
COC(=O)Nc1ccc(S(=O)(=O)N2CCCCCC2)cc1	none
COc1cc(C#CC#CCN2CCCCC2)ccc1O	none
CCc1ccc(C(=O)NC2CCCCC2)s1	SF1 activator 59.0, RORa activator 55.3
COc1cc(OC)cc(C(=O)N2c3ccc(F)cc3CCC2C)c1 (stereo unspecified)	none
Cc1cc(C(=O)OCn2nnc3ccccc3c2=O)c(C)n1-c1ccccc1	none
Cc1ncoc1C(=O)Nc1ccc(Oc2ccccc2)cc1	SF1 activator 59
c1cc(CSc2nnc(-c3ccc4c(c3)OCO4)o2)ccn1	none
CN(C)S(=O)(=O)c1ccc2nc(NC(=O)c3cccnc3)sc2c1	SF1 activator 62
Cn1c(SCc2ccccc2F)nnc1-c1cnccn1	RORa activator 65
c1ccc2c(-c3nc4ncccc4o3)cccc2c1	none
CC1CCN(C(=O)c2cc(-c3ccc(Cl)c(Cl)c3)on2)CC1	none
c1ccc2c(c1)oc1c(NCCN3CCOCC3)ncnc12	none
Cc1cc(C(=O)Nc2sc3c(c2C#N)CCC(C)C3)cs1 (stereo unspecified)	RORa activator 91
COc1cccc(N2CCN(C(=O)c3ccc4nc(N5CCCCC5)sc4c3)CC2)c1	SF1 activator 89, RORa activator 78
CN1CCc2c(sc3c2C(=O)NC(c2cccc(OC(=O)c4cccs4)c2)N3)C1 (stereo unspecified)	SF1 activator 57.9, RORa activator 62.3
Cn1c(-c2ccc3c(c2)OCO3)cnc1NCc1cccc(Cl)c1	none
COC(=O)c1c(NC(=O)Cc2cccs2)sc(C)c1C	none
CCOC(=O)CSc1nnc(CNC(=O)c2ccc(OC)cc2)n1C1CCCCC1	none
CCOC(=O)CSc1nc2ccccc2c(=O)n1C	none (no result: HEK293 NFkB inh, Jurkat tox 60K)
CCc1ccc(CCC(=O)Nc2ccc(C)c(C)c2)o1	SF1 activator 56
CCCN1C=CC(=C2C(=O)c3ccccc3C2=O)C=C1	HEK293 NFkB inh 86
CCOC(=O)N1CCC(N2C(=O)c3ccccc3C2Nc2cc(C(=O)OC)cc(C(=O)OC)c2)CC1 (stereo unspecified)	none
O=C(c1cc(-c2ccc(Cl)c(Cl)c2)on1)N1CCCC1	RORa activator 59.9
COc1ccc(-n2c(SCC(=O)Nc3ccccc3)nc3c(c2=O)SCC3)cc1	none
N#Cc1c(NC(=O)CCC(=O)O)sc2c1CCCC2	none (no result: HEK293 NFkB inh, Jurkat tox 60K)
CCOc1ccccc1NC(=O)Cn1nnc(C(=O)NCc2ccco2)c1N	HEK293 NFkB inh 42, Jurkat tox 60K 98
O=C(Nc1ccc(N2CCOCC2)c(Cl)c1)c1ccc(Br)o1	SF1 activator 67, RORa activator 55
COc1ccc(C(=O)/C=C/Nc2cccc(C)n2)cc1OC	SF1 activator 87.8 (no result: HEK293 NFkB inh, Jurkat tox 60K)
CCc1nc(Nc2ccc(N3CCN(C(C)=O)CC3)cc2)c2oc3ccccc3c2n1	SF1 activator 53
CCOC(=O)c1sc(NC(=O)c2ccc3ncsc3c2)nc1C	SF1 activator 76
Nc1ccc(S(=O)(=O)N2CCCc3ccccc32)cc1	none
Cc1nc(C)c(C(=O)Nc2ccc(Oc3ccccc3)cc2)o1	Jurkat tox 60K 30
O=C(NC1CCCCC1)c1cc2nc3c(c(C(F)(F)F)n2n1)CCCC3	SF1 activator 50
O=S(=O)(Nc1nc2ccccc2nc1NCc1ccco1)c1ccc(Cl)cc1	none
CC1CCN(S(=O)(=O)c2ccc(NC(=O)Cn3nnc(-c4ccccc4F)n3)cc2)CC1	RORa activator 52.7
Cc1cc2c(N=O)c(NO)ccc2[nH]1	Jurkat tox 60K 75.4
CC(=O)N1CCN=C1SCc1ccc(Cl)cc1	none
CC1=CC(=C2C(=O)c3ccccc3C2=O)C=C(C)O1	RORa activator 57
Cn1c(SCc2nc3ccccc3s2)nnc1-c1cccs1	none
COc1nc(C)ccc1-c1noc(-c2ccccn2)n1	RORa activator 61.2
O=C(CC1Nc2ccccc2NC1=O)c1ccccc1 (stereo unspecified)	RORa activator 56.1
CCCn1c(NC(=O)c2ccc(Cl)c(S(=O)(=O)N3CCCC3)c2)nc2ccccc21	none
CC(C)(C)C1CCc2c(sc(NC(=O)c3cc(C4CC4)on3)c2C#N)C1 (stereo unspecified)	none
O=C(c1ccc2nc(N3CCOCC3)sc2c1)N1CCCC1	none
O=C1NCC(O)=C1C=NC12CC3CC(CC(C3)C1)C2	none
COc1ccc(-n2ncc3c(N(C)C4CCCCC4)ncnc32)cc1	HEK293 NFkB inh 46
Cc1ccc2nc(Nc3ccc4[nH]c(=O)[nH]c4c3)c(-n3nc(C)cc3C)nc2c1	RORa activator 59
O=C(CNS(=O)(=O)c1ccc(Br)s1)N1CCC(N2CCCCC2)CC1	none
COC(=O)Nc1ccc(S(=O)(=O)N2c3ccccc3CCC2C)cc1 (stereo unspecified)	Jurkat tox 60K 92.3
COc1ccc(-c2nnc(NC(=O)c3ccccc3C)o2)cc1	Jurkat tox 60K 42.8

Bioassay records from PubChem BioAssay.
